Tests used:
[1] = tested on: Human immunodeficiency virus 1; test: Inhibition of HIV-1 in MT-4 human T-lymphoid cells infected with IIIb isolate; format: functional; details: Human immunodeficiency virus 1, T-lymphoid; read-out: CIC95
In short: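 Unless otherwise indicated, each value is from a single determination (n = 1).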

[2] = target: Human immunodeficiency virus type 1 protease (Human immunodeficiency virus 1, UniProt Q72874); test: Inhibitory activity against HIV-1 protease

Structure (SMILES)	IC95 [1]	IC50 [2]
C[C@H]1CS(=O)(=O)C[C@H]1OC(=O)N[C@@H](Cc1ccccc1)[C@H](O)CN1C[C@H]2CCCC[C@H]2C[C@H]1C(=O)NC(C)(C)C	800 nM	70 nM
CCC[C@H]1[C@@H](OC(=O)N[C@@H](Cc2ccccc2)[C@H](O)CN2C[C@H]3CCCC[C@H]3C[C@H]2C(=O)NC(C)(C)C)CCS1(=O)=O	400 nM	6.2 nM
CC(C)(C)NC(=O)[C@@H]1C[C@@H]2CCCC[C@@H]2CN1C[C@@H](O)[C@H](Cc1ccccc1)NC(=O)OC1CS(=O)(=O)C1		104 nM
CC[C@H]1[C@@H](OC(=O)N[C@@H](Cc2ccccc2)[C@H](O)CN2C[C@H]3CCCC[C@H]3C[C@H]2C(=O)NC(C)(C)C)CCS1(=O)=O	400 nM	
CCCC[C@H]1[C@@H](OC(=O)N[C@@H](Cc2ccccc2)[C@H](O)CN2C[C@H]3CCCC[C@H]3C[C@H]2C(=O)NC(C)(C)C)CCS1(=O)=O	400 nM	14.9 nM
CC(C)[C@@H]1[C@H](OC(=O)N[C@@H](Cc2ccccc2)[C@H](O)CN2C[C@H]3CCC[C@H]3C[C@H]2C(=O)NC(C)(C)C)CCS1(=O)=O	100 nM	3 nM
CCC[C@@H]1[C@H](OC(=O)N[C@@H](Cc2ccccc2)[C@H](O)CN2C[C@H]3CCCC[C@H]3C[C@H]2C(=O)NC(C)(C)C)CCS1(=O)=O	800 nM	20.1 nM
C[C@@H]1OCC[C@@H]1OC(=O)N[C@@H](Cc1ccccc1)[C@H](O)CN1C[C@H]2CCCC[C@H]2C[C@H]1C(=O)NC(C)(C)C	400 nM	
CC(C)[C@@H]1[C@H](OC(=O)N[C@@H](Cc2ccccc2)[C@H](O)CN2C[C@H]3CCCC[C@H]3C[C@H]2C(=O)NC(C)(C)C)CCS1(=O)=O	50 nM	3.5 nM
C[C@H]1[C@@H](OC(=O)N[C@@H](Cc2ccccc2)[C@H](O)CN2C[C@H]3CCCC[C@H]3C[C@H]2C(=O)NC(C)(C)C)CCS1(=O)=O	200 nM	
CC(C)(C)NC(=O)[C@@H]1C[C@@H]2CCCC[C@@H]2CN1C[C@@H](O)[C@H](Cc1ccccc1)NC(=O)O[C@H]1CCCS(=O)(=O)C1		1750 nM
C[C@H]1OCC[C@H]1OC(=O)N[C@@H](Cc1ccccc1)[C@H](O)CN1C[C@H]2CCCC[C@H]2C[C@H]1C(=O)NC(C)(C)C	1600 nM	
CC(C)(C)NC(=O)[C@@H]1C[C@@H]2CCCC[C@@H]2CN1C[C@@H](O)[C@H](Cc1ccccc1)NC(=O)O[C@H]1CCOC1	800 nM	
CC(C)(C)NC(=O)[C@@H]1C[C@@H]2CCCC[C@@H]2CN1C[C@@H](O)[C@H](Cc1ccccc1)NC(=O)O[C@@H]1CCCS(=O)(=O)C1		2070 nM
CC(C)[C@H]1[C@@H](OC(=O)N[C@@H](Cc2ccccc2)[C@H](O)CN2C[C@H]3CCCC[C@H]3C[C@H]2C(=O)NC(C)(C)C)CCS1(=O)=O	200 nM	
CC(C)(C)NC(=O)[C@@H]1C[C@@H]2CCCC[C@@H]2CN1C[C@@H](O)[C@H](Cc1ccccc1)NC(=O)O[C@H]1CCS(=O)(=O)C1	364 nM	76 nM
CC(C)(C)NC(=O)[C@@H]1C[C@@H]2CCCC[C@@H]2CN1C[C@@H](O)[C@H](Cc1ccccc1)NC(=O)O[C@@H]1CCS(=O)(=O)C1	> 800 nM	
C[C@H]1[C@@H](OC(=O)N[C@@H](Cc2ccccc2)[C@H](O)CN2C[C@H]3CCC[C@H]3C[C@H]2C(=O)NC(C)(C)C)CCS1(=O)=O	100 nM	12.6 nM
CC(C)(C)NC(=O)[C@@H]1C[C@@H]2CCCC[C@@H]2CN1C[C@@H](O)[C@H](Cc1ccccc1)NC(=O)O[C@H]1CCSC1		132 nM
C[C@@H]1[C@H](OC(=O)N[C@@H](Cc2ccccc2)[C@H](O)CN2C[C@H]3CCCC[C@H]3C[C@H]2C(=O)NC(C)(C)C)CCS1(=O)=O	200 nM	
CC(C)(C)NC(=O)[C@@H]1C[C@@H]2CCCC[C@@H]2CN1C[C@@H](O)[C@H](Cc1ccccc1)NC(=O)O[C@@H]1CCS(=O)(=O)[C@@H]1C1CCCC1	1500 nM	22.6 nM
CC(C)(C)NC(=O)[C@@H]1C[C@@H]2CCCC[C@@H]2CN1C[C@@H](O)[C@H](Cc1ccccc1)NC(=O)O[C@H]1CCS(=O)(=O)[C@H]1C1CCCC1	400 nM	6.2 nM
CC(C)(C)NC(=O)[C@@H]1C[C@@H]2CCCC[C@@H]2CN1C[C@@H](O)[C@H](Cc1ccccc1)NC(=O)O[C@@H]1CCSC1		220 nM
C[C@@H]1CS(=O)(=O)C[C@@H]1OC(=O)N[C@@H](Cc1ccccc1)[C@H](O)CN1C[C@H]2CCCC[C@H]2C[C@H]1C(=O)NC(C)(C)C	800 nM	216 nM
CC[C@@H]1[C@H](OC(=O)N[C@@H](Cc2ccccc2)[C@H](O)CN2C[C@H]3CCCC[C@H]3C[C@H]2C(=O)NC(C)(C)C)CCS1(=O)=O	800 nM	
CCCC[C@@H]1[C@H](OC(=O)N[C@@H](Cc2ccccc2)[C@H](O)CN2C[C@H]3CCCC[C@H]3C[C@H]2C(=O)NC(C)(C)C)CCS1(=O)=O	800 nM	45.8 nM
CC(C)(C)NC(=O)[C@@H]1C[C@@H]2CCC[C@@H]2CN1C[C@@H](O)[C@H](Cc1ccccc1)NC(=O)O[C@H]1CCS(=O)(=O)C1	> 200 nM	11.3 nM
CC(C)(C)NC(=O)[C@@H]1C[C@@H]2CCC[C@@H]2CN1C[C@@H](O)[C@H](Cc1ccccc1)NC(=O)O[C@H]1CCOC1	400 nM	61 nM
C[C@H]1C[C@@H](OC(=O)N[C@@H](Cc2ccccc2)[C@H](O)CN2C[C@H]3CCCC[C@H]3C[C@H]2C(=O)NC(C)(C)C)CS1(=O)=O		1600 nM
C[C@@H]1C[C@H](OC(=O)N[C@@H](Cc2ccccc2)[C@H](O)CN2C[C@H]3CCCC[C@H]3C[C@H]2C(=O)NC(C)(C)C)CS1(=O)=O	> 400 nM	82 nM

Reference: ChEMBL document CHEMBL1127636, “The development of cyclic sulfolanes as novel and high-affinity P2 ligands for HIV-1 protease inhibitors” (J Med Chem, 1994)
